Published values of several laboratories.
Lines come from different studies, so protocols differ.
Target: Serine/threonine-protein kinase 17A (STK17A, Homo sapiens, UniProt Q9UEE5)
One construct used (Q9UEE5 1-414): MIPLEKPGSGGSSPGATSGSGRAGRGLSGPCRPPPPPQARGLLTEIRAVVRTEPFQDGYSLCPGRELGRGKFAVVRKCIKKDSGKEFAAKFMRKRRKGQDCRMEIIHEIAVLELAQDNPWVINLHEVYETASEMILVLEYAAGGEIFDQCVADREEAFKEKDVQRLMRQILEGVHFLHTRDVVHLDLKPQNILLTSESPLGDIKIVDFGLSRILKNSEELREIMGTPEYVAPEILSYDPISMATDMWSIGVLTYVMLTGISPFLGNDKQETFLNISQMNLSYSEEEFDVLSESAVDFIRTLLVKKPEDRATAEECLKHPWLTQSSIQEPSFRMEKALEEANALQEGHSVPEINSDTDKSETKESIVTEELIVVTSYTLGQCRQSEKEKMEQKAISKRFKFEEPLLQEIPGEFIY

For CNC(=O)[C@@H]1CC[C@@H](n2c(-c3ccc4cnccc4c3)nc3ccc(C(=O)NCc4cccc(C(N)=O)c4)cc32)C1, the remaining binding was 100% (binding, competition with immobilised ligand; 1 µM).
With COc1cc(-c2cn(C3CCc4c(F)cccc4N(CC(F)(F)F)C3=O)nn2)ccc1-n1cnc(C)c1 (stereo not shown) the remaining binding was 100% (cell-free assay, competition with immobilised ligand; 1 µM).
With COc1cnc(Nc2cccc(S(N)(=O)=O)c2)nc1N1CCN(c2ccccc2)CC1 the remaining binding was 100% (binding, competition with immobilised ligand; 1 µM).
FC(F)(F)Oc1cccc(-c2cnc3ccc(-c4ccncc4)nn23)c1 has a remaining binding of 12% (cell-free assay, competition with immobilised ligand; 5 µM).
With O=C(c1ccc(Nc2ncc(Cl)c(-c3cc4ccccc4s3)n2)cc1)N1CCC(N2CCCC2)CC1 the remaining binding was 0% (binding, competition with immobilised ligand; 1 µM).
For C[C@@]1(Cc2ccc(C#N)cc2)C(=O)N(c2cc(Cl)cc(Cl)c2)c2ncc(C(=O)NC3(c4nc(C5CCC5)no4)CC3)n21, the remaining binding was 91% (cell-free assay, competition with immobilised ligand; 1 µM).
For O=C(NCCCN1CCOCC1)c1ccc(Nc2ncc(Cl)c(-c3ccc(Cl)s3)n2)cc1, the remaining binding was 0.85% (binding, competition with immobilised ligand; 1 µM).
With O=C(Nc1cccnn1)N1CCC(=Cc2cccc(Oc3ccc(C(F)(F)F)cn3)c2)CC1 the remaining binding was 79% (cell-free assay, competition with immobilised ligand; 1 µM).
CN(C)c1nccc(-c2cnn3ncccc23)n1 has a remaining binding of 76% (binding; 1 µM).
For CSc1cccnc1N1CCN(Cc2nc3ccccc3[nH]2)CC1, the remaining binding was 98% (cell-free assay, competition with immobilised ligand; 1 µM).
With F[C@@H]1CCN(c2nccc(-c3cnn4ncccc34)n2)C1 the remaining binding was 100% (binding; 1 µM).
With O=C(NCc1ncc(C(F)(F)F)cc1Cl)c1ccc2c(c1)C1(CCS(=O)(=O)CC1)[C@@H](C1CC1)N2S(=O)(=O)c1ccc(F)cc1 the remaining binding was 73% (cell-free assay, competition with immobilised ligand; 1 µM).
Cc1cnn2ncc(-c3ccnc(N(C)C)n3)c2c1 has a remaining binding of 86% (binding; 1 µM).
With O=C(Nc1c[nH]nc1C(=O)NC1CCNCC1)c1cc(F)cc(F)c1 the remaining binding was 95% (binding, competition with immobilised ligand; 1 µM).
With COc1ccnn2ncc(-c3ccnc(N(C)C)n3)c12 the remaining binding was 96% (binding; 1 µM).
C[C@H](c1cccc(C#N)c1)n1cc(Cl)cc(C(N)=O)c1=N gave a remaining binding of 85% (cell-free assay, competition with immobilised ligand; 1 µM).
C[C@@H]1CCN(c2nccc(-c3cnn4ncccc34)n2)C1 has a remaining binding of 19% (binding; 1 µM).
For Nc1ncc2c(n1)-c1c([nH]c3ccc(C#CC4CC4)cc13)CCCC2, the remaining binding was 98% (binding, competition with immobilised ligand; 1 µM).
N[C@H]1CCN(c2nccc(-c3cnn4ncccc34)n2)C1 gave a remaining binding of 100% (binding; 1 µM).
For Cc1c(C(=O)O)cc(-c2ccc(C3CCNCC3)cc2)c2ccc(-c3ccc(C(F)(F)F)cc3)cc12, the remaining binding was 99% (cell-free assay, competition with immobilised ligand; 1 µM).
For CN(CCCC(F)(F)F)c1nccc(-c2cnn3ncccc23)n1, the remaining binding was 100% (binding; 1 µM).
Cc1cnc(Nc2ccc(C(=O)N3CCC(N4CCCC4)CC3)cc2)nc1-c1cc2ccccc2s1 gave a remaining binding of 0.1% (binding, competition with immobilised ligand; 1 µM).
